Test results from ChEMBL document CHEMBL1141420, “Towards a new generation of potential antipsychotic agents combining D2 and 5-HT1A receptor activities” (J Med Chem, 2007).
The source made the active and inactive calls. The rule behind the calls is not given here.

Legend:
[1] = molecular target: T1, 5-hydroxytryptamine receptor 1A (Rattus norvegicus, UniProt P19327); test: Displacement of [3H]OH-DPAT from rat cortex 5HT1A receptor
T1 sequence (P19327 whole entry): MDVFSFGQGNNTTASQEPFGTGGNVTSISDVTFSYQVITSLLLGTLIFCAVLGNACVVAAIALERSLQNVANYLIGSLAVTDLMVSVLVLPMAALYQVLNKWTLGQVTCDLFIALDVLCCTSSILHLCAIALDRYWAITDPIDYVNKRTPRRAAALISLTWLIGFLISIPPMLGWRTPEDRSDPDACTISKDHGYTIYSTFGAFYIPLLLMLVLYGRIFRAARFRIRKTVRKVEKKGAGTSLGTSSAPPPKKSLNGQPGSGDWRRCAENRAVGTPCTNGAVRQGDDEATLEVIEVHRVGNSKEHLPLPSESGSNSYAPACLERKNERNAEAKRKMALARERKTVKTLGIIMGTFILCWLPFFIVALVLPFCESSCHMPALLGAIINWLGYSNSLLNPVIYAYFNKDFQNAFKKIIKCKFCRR

[2] = molecular target: D(2) dopamine receptor (Rattus norvegicus, UniProt P61169); test: Displacement of [3H]YM-09151-2 from rat striatum D2 receptor
Sequence of D(2) dopamine receptor (P61169 whole entry): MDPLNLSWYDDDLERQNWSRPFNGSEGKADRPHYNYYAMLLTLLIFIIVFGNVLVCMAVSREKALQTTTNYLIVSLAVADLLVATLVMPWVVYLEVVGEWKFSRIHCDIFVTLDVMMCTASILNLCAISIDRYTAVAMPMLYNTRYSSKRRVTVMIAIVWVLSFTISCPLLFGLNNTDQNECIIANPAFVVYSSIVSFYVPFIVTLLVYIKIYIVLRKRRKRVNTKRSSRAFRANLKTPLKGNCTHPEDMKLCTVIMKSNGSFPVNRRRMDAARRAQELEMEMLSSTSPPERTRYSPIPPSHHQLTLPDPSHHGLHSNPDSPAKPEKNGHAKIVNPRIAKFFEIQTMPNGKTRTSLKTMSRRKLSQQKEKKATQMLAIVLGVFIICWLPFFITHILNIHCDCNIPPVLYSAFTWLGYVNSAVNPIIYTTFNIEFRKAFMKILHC

[3] = molecular target: T2, 5-hydroxytryptamine receptor 1A (Homo sapiens, UniProt P08908); test: Agonist activity at human 5HT1A receptor in HeLa cells assessed as stimulation of [35S]GTP-gamma-S binding; type: functional, cell-based
T2 sequence (P08908 whole entry): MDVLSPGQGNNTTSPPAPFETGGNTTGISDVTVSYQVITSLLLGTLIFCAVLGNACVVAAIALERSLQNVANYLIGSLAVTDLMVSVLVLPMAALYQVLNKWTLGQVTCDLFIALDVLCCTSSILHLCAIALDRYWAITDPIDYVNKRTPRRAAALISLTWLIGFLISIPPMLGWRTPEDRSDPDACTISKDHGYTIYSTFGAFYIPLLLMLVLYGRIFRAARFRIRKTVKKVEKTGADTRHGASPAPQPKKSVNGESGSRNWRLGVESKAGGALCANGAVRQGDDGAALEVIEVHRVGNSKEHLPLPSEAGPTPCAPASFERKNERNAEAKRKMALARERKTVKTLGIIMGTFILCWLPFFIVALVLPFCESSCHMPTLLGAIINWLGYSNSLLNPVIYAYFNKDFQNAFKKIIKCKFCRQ
Outline: (§1)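 Membranes from HeLa cells expressing human 5-HT1A, prepared by homogenisation and 40 000 g spins in Hepes/EDTA, incubated with compound 1 h at 30 °C. [35S]GTPγS added at 0.1 nM final, then 30 min at 30 °C. Filtration and scintillation counting. Six concentrations from 10^-10 to 10^-5 M, triplicate, three experiments.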

[4] = molecular target: T3, 5-hydroxytryptamine receptor 1A (Homo sapiens) (UniProt P08908); test: Agonist activity at human 5HT1A receptor in HeLa cells assessed as stimulation of [35S]GTPgammaS binding relative to serotonin; type: functional, cell-based; outline: as §1
T3 sequence (whole entry): T2 sequence (P08908 whole entry)

[5] = tested on: Rattus norvegicus; test: Normalizing effect on methylphenidate-induced behaviours in ip dosed rat after 30 min; type: functional; settings: for ED50: 0.5 h
Outline: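 Rats given methylphenidate 40 mg/kg i.p. plus compound i.p. (10 mL/kg; doses as free base), seven per dose. Over 10 min starting 30 min after injection, locomotion, rearing, sniffing, gnawing and licking scored in 10 s observations repeated 10 times. Normalization judged against saline and methylphenidate controls.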

[6] = molecular target: 5-hydroxytryptamine receptor 2A (Rattus norvegicus, UniProt P14842); test: Displacement of [3H]ketanserin from rat cortex 5HT2A receptor
Sequence of 5-hydroxytryptamine receptor 2A (P14842 whole entry): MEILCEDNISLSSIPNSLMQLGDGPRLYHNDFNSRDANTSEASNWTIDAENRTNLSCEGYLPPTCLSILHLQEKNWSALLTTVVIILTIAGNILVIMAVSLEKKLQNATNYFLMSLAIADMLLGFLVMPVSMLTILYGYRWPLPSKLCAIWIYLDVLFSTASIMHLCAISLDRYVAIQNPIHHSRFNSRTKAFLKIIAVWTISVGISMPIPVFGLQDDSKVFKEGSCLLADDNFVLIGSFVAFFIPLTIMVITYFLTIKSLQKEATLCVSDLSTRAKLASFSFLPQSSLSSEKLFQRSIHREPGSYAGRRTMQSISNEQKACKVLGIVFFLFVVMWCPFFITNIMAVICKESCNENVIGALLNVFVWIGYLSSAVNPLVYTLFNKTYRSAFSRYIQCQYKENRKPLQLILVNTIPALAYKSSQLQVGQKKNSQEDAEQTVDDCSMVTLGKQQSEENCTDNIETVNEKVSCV

[7] = tested on: Rattus norvegicus; test: Induction of catalepsy in ip dosed rat after 60 min by crossed-leg position test; type: functional; settings: 1 h
Outline: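 Rats dosed i.p. (10 mL/kg; doses as free base), seven per dose. From 60 min, hind limbs crossed over the ipsilateral forelimbs and time held recorded, up to 30 s. Repeated at 3 and 6 min and the three trials averaged. Incidence taken as catalepsy lasting 30 s.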

[8] = tested on: Rattus norvegicus; test: Induction of lower lip retraction in ip dosed rat after 15 min; type: functional; settings: 0.25 h
Outline: (§2)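 Rats given compound i.p. (10 mL/kg; doses as free base), five per dose, observed individually for 10 min from 15 min post-injection. LLR scored present if uninterrupted for ≥3 s, in 10 cycles; response was ≥1 positive score. FBP scored present only if seen over the whole period.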

[9] = tested on: Rattus norvegicus; test: Induction of flat body posture in ip dosed rat after 15 min; type: functional; settings: 0.25 h; outline: as §2
[10] = tested on: Rattus norvegicus; test: Induction of forepaw treading in rat at 40 mg/kg, ip; type: functional, organism-based; design: dose 40 mg/kg
[11] = tested on: Rattus norvegicus; test: Ratio of ED50 for LLR induction to ED50 for normalization in ip dosed rat; type: functional
[12] = tested on: Rattus norvegicus; test: Ratio of ED50 for catalepsy induction to ED50 for normalization in ip dosed rat; type: functional
[13] = molecular target: D(2) dopamine receptor (Rattus norvegicus) (UniProt P61169)
Sequence of D(2) dopamine receptor (Rattus norvegicus) (P61169 whole entry): as the sequence (P61169 whole entry) above

Compound	Ki [1] [nM]	Ki [2] [nM]	EC50 [3] [nM]	Emax [4] [%]	Activity [5]	Ki [6] [nM]	ED50 [5] [mg/kg]	ED50 [7] [mg/kg]	ED50 [8] [mg/kg]	ED50 [9] [mg/kg]	Activity [10]	Ratio ED50 [11]	Ratio ED50 [12]	pKb [13]
CCC1(C)Cc2cccc(OCCNCc3cccc(C4=CCCC4)c3)c2O1 (stereo unspecified)	5.5	11.5	32.4	77.7	Active	–	–	–	–	–	–	–	–	–
CC(C)Oc1ccccc1OCCNCc1cccc(C2=CCCCC2)c1	12.3	1.55	46.8	69.8	–	191	–	–	–	–	–	–	–	–
CC(C)Oc1ccccc1OCCNCc1cccc(-c2ccccc2)c1	26.3	0.195	1410	73.9	–	724	–	–	–	–	–	–	–	–
O=c1[nH]c2cccc(N3CCN(Cc4cccc(-c5ccccc5)c4)CC3)c2o1 [BIFEPRUNOX]	64.6	1.55	324	60.8	–	3310	–	–	–	–	–	–	–	–
O=C(CCCN1CCC(O)(c2ccc(Cl)cc2)CC1)c1ccc(F)cc1 [HALOPERIDOL]	–	–	–	–	–	–	0.31	0.3	–	–	–	–	–	–
CC(C)Oc1ccccc1OCCNCc1cccc(C2=CCCCCC2)c1	22.9	3.09	1550	86.5	–	1050	–	–	–	–	–	–	–	–
CC(C)Oc1ccccc1OCCNCc1cccc(-c2cccs2)c1	46.8	0.562	> 10000	–	–	562	–	–	–	–	–	–	–	–
CC1(C)Cc2cccc(OCCNCc3cncc(C4=CCCC4)c3)c2O1	0.955	0.275	2.88	72.4	–	–	0.29	> 40	1.8	4.7	inactive	6.2	>137	9.29
CC(C)Oc1ccccc1OCCNCc1cccc(-c2ccsc2)c1	34.7	0.275	67.6	47.7	–	347	–	–	–	–	–	–	–	–
CC1(C)Oc2cccc(OCCNCc3cccc(C4=CCCC4)c3)c2O1	9.55	1.23	24.5	90.6	Active	–	–	–	–	–	–	–	–	–
C1=C(c2cccc(CNCCOc3cccc4c3OCO4)c2)CCC1	20.9	2.57	135	70.7	–	–	–	–	–	–	–	–	–	–
C1=C(c2cccc(CNCCOc3cccc4c3OCCO4)c2)CCC1	1.7	0.776	6.46	68.9	Active	–	–	–	–	–	–	–	–	–
C1=C(c2cncc(CNCCOc3cccc4c3OC3(CC3)C4)c2)CCC1	3.63	0.447	2.63	78.5	Active	–	–	–	–	–	–	–	–	–
Fc1ccc(-c2cncc(CNC[C@H]3CCc4ccccc4O3)c2)cc1 [SARIZOTAN]	2.24	19.1	77.6	66.5	–	2140	–	–	–	–	–	–	–	–
CCCN(CCC)C1CCc2cccc(O)c2C1 (stereo unspecified) [8-OH-DPAT]	–	–	–	82	–	–	> 10	> 10	0.09	0.28	–	–	–	–
CC(C)Oc1ccccc1OCCNCc1cccc(C2=CCCC2)c1	29.5	0.501	69.2	54	–	646	–	–	–	–	–	–	–	–
CC1(C)Cc2cccc(OCCNCc3cccc(C4=CCCC4)c3)c2O1	5.75	0.417	10	85.6	–	–	1.1	> 40	8.3	32	inactive	7.5	>36	8.29
CC1(C)COc2c(OCCNCc3cccc(C4=CCCC4)c3)cccc21	42.7	0.813	112	72.4	Active	–	–	–	–	–	–	–	–	–
CC(C)Oc1ccccc1OCCNCc1cccc(-c2ccco2)c1	67.6	0.339	> 10000	–	–	372	–	–	–	–	–	–	–	–
Fc1ccc(-c2cncc(CN3CCN(c4cccc5c4OCCO5)CC3)c2)cc1 [ADOPRAZINE]	2.29	–	5.89	45.3	–	724	1.4	> 40	0.32	1.7	–	–	–	7.81
CC(C)Oc1ccccc1OCCNCc1cccc(C2CC2)c1	61.7	0.603	> 10000	–	–	110	–	–	–	–	–	–	–	–
C1=C(c2cccc(CNCCOc3cccc4c3OC3(CC3)C4)c2)CCC1	6.17	1.12	33.9	93.8	Active	–	–	–	–	–	–	–	–	–
CC(C)Oc1ccccc1OCCNCc1cccc(C2CCCC2)c1	16.6	0.562	195	71.2	–	302	–	–	–	–	–	–	–	–
